Calls of active or inactive are those of the source. No cut-off for these calls is given here.

1 compound from ChEMBL document CHEMBL5357066, “Development of Novel Membrane Disrupting Lipoguanidine Compounds Sensitizing Gram-Negative Bacteria to Antibiotics” (ACS Med Chem Lett, 2024) can be followed below.

The nature of series [1]: Toxicity in Galleria mellonella larvae assessed as reduction in animal survival at 10 to 50 mg/kg measured for 120 hrs. The class given is organism-based. Conditions: in vivo, dose 10-50 mg/kg. A digest of the protocol: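 Wax moth larvae, assumed 300 mg mean weight with 50 µL haemolymph, 10 per group. Each was injected via the front proleg with 10 µL of compound at 50, 20 or 10 mg/kg, or PBS only. Larvae were held at 37 °C for 5 days and scored live/dead every 24 h; dead meant no response to physical stimuli.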

For series [2], the system named is Klebsiella pneumoniae. In words: Synergistic antibacterial activity against Klebsiella pneumoniae NCTC 13368 assessed as fractional inhibitory concentration index incubated for overnight in presence of rifampicin by microbroth dilution checker board assay. It is filed as functional. The essentials:
(§1)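 Checkerboard microdilution under MIC conditions (TSB, overnight, 37 °C). Two-fold series of each agent were combined on one plate before bacteria were added, and single-agent MICs were measured on the same plate. FIC = sum of combination MIC/alone MIC for each agent, taken from the most synergistic well. Three independent repeats, mean ± SD. ≤0.5 was taken as strong synergy and 0.5–<1 as weak.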
A general note: In broth dilution the organism is exposed to a series of concentrations in liquid medium.

Series [3] deals with Pseudomonas aeruginosa. As to the kind of experiment: Synergistic antibacterial activity against Pseudomonas aeruginosa NCTC 13437 assessed as fractional inhibitory concentration index incubated for overnight in presence of rifampicin by microbroth dilution checker board assay. The class given is functional. The essentials: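 Checkerboard microdilution in Tryptic Soy Broth, run like the MIC assay. Overnight TSB cultures were back-diluted to OD 0.01 and added 1:1 to the combined two-fold series of both agents, then incubated overnight at 37 °C. Growth/no-growth was called at <0.1 OD600. MICs alone were read on the same plates. FIC index came from the most synergistic well; three independent repeats, mean ± SD.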

The test system of series [4] is Cell membrane. As to the kind of experiment: Induction of outer membrane permeabilization in Klebsiella pneumoniae NCTC 13368 assessed as increase fluorescence intensity by measuring NPN uptake factor measured immediately for 2 hrs by fluorescence based analysis. The class given is subcellular. A digest of the protocol: (§2)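 NPN outer-membrane uptake. Overnight TSB cultures (37 °C, 200 rpm) were subcultured 1:20 for 2 h to mid-log, washed, and resuspended in 5 mM HEPES with 5 mM glucose, pH 7.2. Cells were mixed with assay buffer containing 10 µM NPN, then with compound, polymyxin B (positive control) or buffer. Fluorescence (ex 350, em 420 nm) was monitored immediately for 2 h.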

Series [5] concerns Cell membrane. As to the kind of experiment: Induction of outer membrane permeabilization in Pseudomonas aeruginosa NCTC 13437 assessed as increase fluorescence intensity by measuring NPN uptake factor measured immediately for 2 hrs by fluorescence based analysis. The class given is subcellular. A digest of the protocol:
as §2

For series [6], the system named is Cell membrane. As to the kind of experiment: Induction of outer membrane permeabilization in Acinetobacter baumannii ATCC 17978 assessed as increase fluorescence intensity by measuring NPN uptake factor measured immediately for 2 hrs by fluorescence based analysis. The class given is subcellular. The essentials:
as §2

The subject of series [7] is Cell membrane. In words: Induction of outer membrane permeabilization in Pseudomonas aeruginosa PAO1 assessed as increase fluorescence intensity by measuring NPN uptake factor measured immediately for 2 hrs by fluorescence based analysis. It is filed as subcellular. The essentials:
as §2

The test system of series [8] is Cell membrane. In words: Induction of outer membrane permeabilization in Escherichia coli NCTC 12923 assessed as increase fluorescence intensity by measuring NPN uptake factor measured immediately for 2 hrs by fluorescence based analysis. The class given is subcellular. A digest of the protocol: as §2
The subject of series [9] is Klebsiella pneumoniae. In words: Synergistic antibacterial activity against Klebsiella pneumoniae NCTC 13368 assessed as reduction in rifampicin MIC at 8 to 64 microg/ml incubated for overnight by microbroth dilution checkerboard assay. Conditions: dose 8-64 µg/ml. The class given is functional, organism-based. A digest of the protocol:
as §1

The subject of series [10] is Klebsiella pneumoniae. As to the kind of experiment: Synergistic antibacterial activity against Klebsiella pneumoniae M6 assessed as reduction in rifampicin MIC at 8 to 32 microg/ml incubated for overnight by microbroth dilution checkerboard assay. It is filed as functional, organism-based. The conditions noted are these: dose 8-32 µg/ml. The essentials: (§3)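 Broth microdilution in Tryptic Soy Broth, with rifampicin in a 2-fold dilution series combined with the second agent. Bacteria were grown overnight in TSB, back-diluted, then incubated with the compounds overnight at 37 °C. MIC was taken as the lowest concentration with no visible growth (<0.1 OD600).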

Series [11] concerns Acinetobacter baumannii. In words: Synergistic antibacterial activity against Acinetobacter baumannii AYE assessed as reduction in rifampicin MIC at 32 microg/ml incubated for overnight by microbroth dilution checkerboard assay. The class given is functional, organism-based. Conditions: dose 32.0 µg/ml. The essentials:
as §1

Series [12] deals with Acinetobacter baumannii. In words: Synergistic antibacterial activity against Acinetobacter baumannii ATCC 17978 assessed as reduction in rifampicin MIC at 32 microg/ml incubated for overnight by microbroth dilution checkerboard assay. It is filed as functional, organism-based. Conditions: dose 32.0 µg/ml. The essentials:
as §1

Series [13] relates to Pseudomonas aeruginosa. As to the kind of experiment: Synergistic antibacterial activity against Pseudomonas aeruginosa PAO1 assessed as reduction in rifampicin MIC at 8 to 32 microg/ml incubated for overnight by microbroth dilution checkerboard assay. The class given is functional, organism-based. The conditions noted are these: dose 8-32 µg/ml. The essentials:
as §3

The test system of series [14] is Pseudomonas aeruginosa. In words: Synergistic antibacterial activity against Pseudomonas aeruginosa NCTC 13437 assessed as reduction in rifampicin MIC at 8 to 32 microg/ml incubated for overnight by microbroth dilution checkerboard assay. It is filed as functional, organism-based. The conditions noted are these: dose 8-32 µg/ml. The essentials: as §3
In series [15] the test system is Escherichia coli. In words: Synergistic antibacterial activity against Escherichia coli NCTC 12923 assessed as reduction in rifampicin MIC at 32 microg/ml incubated for overnight by microbroth dilution checkerboard assay. The class given is functional, organism-based. The conditions noted are these: dose 32.0 µg/ml. The essentials: as §1
Series [16] deals with Klebsiella pneumoniae. As to the kind of experiment: Potentiation of doxycycline induced antibacterial activity against Klebsiella pneumoniae NCTC 13368. The class given is functional, organism-based.
Series [17] relates to Klebsiella pneumoniae. As to the kind of experiment: Potentiation of doxycycline induced antibacterial activity against Klebsiella pneumoniae M6. The class given is functional, organism-based.
In series [18] the test system is Pseudomonas aeruginosa. As to the kind of experiment: Potentiation of doxycycline induced antibacterial activity against Pseudomonas aeruginosa PAO1. The class given is functional, organism-based.
In series [19] the test system is Pseudomonas aeruginosa. As to the kind of experiment: Potentiation of doxycycline induced antibacterial activity against Pseudomonas aeruginosa NCTC 13437. It is filed as functional, organism-based.

Consider `CCCCCCCCCCNC(=N)NCCCCN`, for which the Activity result in series [1] was “Non-Toxic”; in [4] it was over 1; in [5] it was over 1; in [6], over 1; in series [7] it was over 1; in [8], over 1. In addition, the “fractional inhibitory concentration index (FICI)” value is on record as 0.1 in [2] and 0.15 in [3]. Moreover, the result in series [9], in series [10], in series [11], in series [12], in [13] and in series [14] was Active. Besides, the result in [15], in series [16], in series [17], in series [18] and in series [19] was Active.
